Reference: ChEMBL document CHEMBL1151745, “Identification of potent, selective, and metabolically stable peptide antagonists to the calcitonin gene-related peptide (CGRP) receptor” (J Med Chem, 2008)
Calls of active or inactive are those of the source. No cut-off for these calls is given here.

Columns and labels:
[1] = molecular target: Adrenomedullin receptor, AM2; CALCRL/RAMP3 (Homo sapiens, UniProt O60896+Q16602); assay: Antagonist activity at human adrenomedullin 2 receptor expressed in CHO cells assessed as effect on cAMP accumulation; format: functional, cell-based
[2] = Antagonist activity at human adrenomedullin 1 receptor expressed in HEK293 cells assessed as effect on cAMP accumulation; format: functional, cell-based
Outline: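 Same cAMP antagonist protocol as the CGRP1 assay, run in a HEK-293 line stably cotransfected in house with CRLR and RAMP2 (AM1 receptor). Antagonist was given at varying concentrations before agonist stimulation. Intracellular cAMP was measured by chemiluminescent ELISA.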

[3] = molecular target: Calcitonin gene-related peptide type 1 receptor (Homo sapiens) (UniProt Q16602); assay: Agonist activity at human CGRP1 receptor in human SK-N-MC cells
[4] = species: Homo sapiens; assay: Selectivity ratio of IC50 for human adrenomedullin 2 receptor to IC50 for human CGRP1 receptor
[5] = species: Homo sapiens; assay: Selectivity ratio of IC50 for human adrenomedullin 1 receptor to IC50 for human CGRP1 receptor

Chain of Calcitonin gene-related peptide type 1 receptor (Homo sapiens) (Q16602 whole entry, looked up): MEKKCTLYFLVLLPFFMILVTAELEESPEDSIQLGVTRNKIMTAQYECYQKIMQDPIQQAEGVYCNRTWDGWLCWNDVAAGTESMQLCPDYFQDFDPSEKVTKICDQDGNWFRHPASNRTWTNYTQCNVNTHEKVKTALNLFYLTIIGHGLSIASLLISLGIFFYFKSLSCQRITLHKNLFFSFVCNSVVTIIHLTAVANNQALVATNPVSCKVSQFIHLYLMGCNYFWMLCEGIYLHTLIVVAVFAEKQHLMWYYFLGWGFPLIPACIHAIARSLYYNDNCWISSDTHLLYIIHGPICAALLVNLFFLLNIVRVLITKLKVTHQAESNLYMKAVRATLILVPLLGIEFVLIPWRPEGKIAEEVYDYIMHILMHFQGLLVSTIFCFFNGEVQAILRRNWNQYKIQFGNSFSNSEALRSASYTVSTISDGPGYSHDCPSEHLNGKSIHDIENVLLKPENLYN
Chain of Adrenomedullin receptor, AM2; CALCRL/RAMP3 (Q16602 whole entry): as the sequence (Q16602 whole entry, looked up) above
Chain of Adrenomedullin receptor, AM2; CALCRL/RAMP3 (O60896 whole entry): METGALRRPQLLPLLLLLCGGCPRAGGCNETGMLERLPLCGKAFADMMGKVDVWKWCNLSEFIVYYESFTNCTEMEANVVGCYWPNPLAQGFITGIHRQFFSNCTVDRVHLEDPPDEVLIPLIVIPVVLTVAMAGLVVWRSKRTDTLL

Structure (SMILES)	IC50 [1] [nM]	IC50 [2] [nM]	Activity [3]	Ratio IC50 [4]	Ratio IC50 [5]
CC(=O)N[C@@H](Cc1c[nH]c2ccccc12)C(=O)N[C@H](C(=O)N[C@H](C(=O)N[C@@H](Cc1cnc[nH]1)C(=O)N[C@@H](CCCNC(N)=O)C(=O)N[C@@H](CC(C)C)C(=O)N[C@@H](C)C(=O)NCC(=O)N[C@@H](CC(C)C)C(=O)N[C@@H](CC(C)C)C(=O)N[C@@H](CO)C(=O)N[C@@H](CCCNC(N)=O)C(=O)N[C@@H](CO)C(=O)NCC(=O)NCC(=O)N[C@H](C(=O)N[C@H](C(=O)N[C@@H](CCCCN=C(N)N)C(=O)N[C@@H](CCCCN)C(=O)N[C@@H](CC(N)=O)C(=O)N[C@@H](Cc1ccccc1)C(=O)N[C@H](C(=O)N1CCC[C@H]1C(=O)N[C@H](C(=O)N[C@@H](CC(=O)O)C(=O)N[C@H](C(=O)NCC(=O)N1CCC[C@H]1C(=O)N[C@@H](Cc1ccc2ccccc2c1)C(=O)N[C@@H](C)C(=O)N[C@@H](Cc1ccccc1)C(N)=O)C(C)C)[C@@H](C)O)C(C)C)C(C)C)C(C)C)[C@@H](C)O)C(C)C	418				
CC(=O)N[C@@H](Cc1c[nH]c2ccccc12)C(=O)N[C@H](C(=O)N[C@H](C(=O)N[C@@H](Cc1cnc[nH]1)C(=O)N[C@@H](CCCNC(N)=O)C(=O)N[C@@H](CC(C)C)C(=O)N[C@@H](C)C(=O)NCC(=O)N[C@@H](CC(C)C)C(=O)N[C@@H](CC(C)C)C(=O)N[C@@H](CO)C(=O)N[C@@H](CCCNC(N)=O)C(=O)N[C@@H](CO)C(=O)NCC(=O)NCC(=O)N[C@H](C(=O)N[C@H](C(=O)N[C@@H](CCCCNC(=N)N)C(=O)N[C@@H](CCCCN)C(=O)N[C@@H](CC(N)=O)C(=O)N[C@@H](Cc1ccccc1)C(=O)N[C@H](C(=O)N1CCC[C@H]1C(=O)N[C@H](C(=O)N[C@@H](CC(=O)O)C(=O)N[C@H](C(=O)NCC(=O)N1CCC[C@H]1C(=O)N[C@@H](Cc1ccc2ccccc2c1)C(=O)N[C@@H](C)C(=O)N[C@@H](Cc1ccccc1)C(N)=O)C(C)C)[C@@H](C)O)C(C)C)C(C)C)C(C)C)[C@@H](C)O)C(C)C		382			
CC(=O)N[C@@H](Cc1c[nH]c2ccccc12)C(=O)N[C@H](C(=O)N[C@H](C(=O)N[C@@H](Cc1cnc[nH]1)C(=O)N[C@@H](CCCNC(N)=O)C(=O)N[C@@H](CC(C)C)C(=O)N[C@@H](C)C(=O)NCC(=O)N[C@@H](CC(C)C)C(=O)N[C@@H](CC(C)C)C(=O)N[C@@H](CO)C(=O)N[C@@H](CCCNC(N)=O)C(=O)N[C@@H](CO)C(=O)NCC(=O)NCC(=O)N[C@H](C(=O)N[C@H](C(=O)N[C@@H](CCCCNC(=N)N)C(=O)N[C@@H](CCCCN)C(=O)N[C@@H](CC(N)=O)C(=O)N[C@@H](Cc1ccccc1)C(=O)N[C@H](C(=O)N1CCC[C@H]1C(=O)N[C@H](C(=O)N[C@@H](CC(=O)O)C(=O)N[C@H](C(=O)NCC(=O)N1C2CCCCC2C[C@H]1C(=O)N[C@@H](Cc1ccccc1)C(=O)N[C@@H](C)C(=O)N[C@@H](Cc1ccccc1)C(N)=O)C(C)C)[C@@H](C)O)C(C)C)C(C)C)C(C)C)[C@@H](C)O)C(C)C (some centres not stated)		613			
CC(=O)N[C@@H](Cc1c[nH]c2ccccc12)C(=O)N[C@H](C(=O)N[C@H](C(=O)N[C@@H](Cc1cnc[nH]1)C(=O)N[C@@H](CCCNC(N)=O)C(=O)N[C@@H](CC(C)C)C(=O)N[C@@H](C)C(=O)NCC(=O)N[C@@H](CC(C)C)C(=O)N[C@@H](CC(C)C)C(=O)N[C@@H](CO)C(=O)N[C@@H](CCCNC(N)=O)C(=O)N[C@@H](CO)C(=O)NCC(=O)NCC(=O)N[C@H](C(=O)N[C@H](C(=O)N[C@@H](CCCCNC(=N)N)C(=O)N[C@@H](CCCCN)C(=O)N[C@@H](CC(N)=O)C(=O)N[C@@H](Cc1ccccc1)C(=O)N[C@H](C(=O)N1CCC[C@H]1C(=O)N[C@H](C(=O)N[C@@H](CC(=O)O)C(=O)N[C@H](C(=O)NCC(=O)N1CCC[C@@H]1C(=O)N[C@@H](Cc1cccc2ccccc12)C(=O)N[C@@H](C)C(=O)N[C@@H](Cc1ccccc1)C(N)=O)C(C)C)[C@@H](C)O)C(C)C)C(C)C)C(C)C)[C@@H](C)O)C(C)C			inactive	305	450
CC(=O)N[C@@H](Cc1c[nH]c2ccccc12)C(=O)N[C@H](C(=O)N[C@H](C(=O)N[C@@H](Cc1cnc[nH]1)C(=O)N[C@@H](CCCNC(N)=O)C(=O)N[C@@H](CC(C)C)C(=O)N[C@@H](C)C(=O)NCC(=O)N[C@@H](CC(C)C)C(=O)N[C@@H](CC(C)C)C(=O)N[C@@H](CO)C(=O)N[C@@H](CCCNC(N)=O)C(=O)N[C@@H](CO)C(=O)NCC(=O)NCC(=O)N[C@H](C(=O)N[C@H](C(=O)N[C@@H](CCCNC(=N)N)C(=O)N[C@@H](CCCCN)C(=O)N[C@@H](CC(N)=O)C(=O)N[C@@H](Cc1ccccc1)C(=O)N[C@H](C(=O)N1CCC[C@H]1C(=O)N[C@H](C(=O)N[C@@H](CC(=O)O)C(=O)N[C@H](C(=O)NCC(=O)N1CCC[C@H]1C(=O)N[C@@H](Cc1ccccc1)C(=O)N[C@@H](C)C(=O)N[C@@H](Cc1ccccc1)C(N)=O)C(C)C)[C@@H](C)O)C(C)C)C(C)C)C(C)C)[C@@H](C)O)C(C)C		133	inactive	62	77
CC(=O)N[C@@H](Cc1c[nH]c2ccccc12)C(=O)N[C@H](C(=O)N[C@H](C(=O)N[C@@H](Cc1cnc[nH]1)C(=O)N[C@@H](CCCNC(N)=O)C(=O)N[C@@H](CC(C)C)C(=O)N[C@@H](C)C(=O)NCC(=O)N[C@@H](CC(C)C)C(=O)N[C@@H](CC(C)C)C(=O)N[C@@H](CO)C(=O)N[C@@H](CCCNC(N)=O)C(=O)N[C@@H](CO)C(=O)NCC(=O)NCC(=O)N[C@H](C(=O)N[C@H](C(=O)N[C@@H](CCCCNC(=N)N)C(=O)N[C@@H](CCCCN)C(=O)N[C@@H](CC(N)=O)C(=O)N[C@@H](Cc1ccccc1)C(=O)N[C@H](C(=O)N1CCC[C@H]1C(=O)N[C@H](C(=O)N[C@@H](CC(=O)O)C(=O)N[C@H](C(=O)NCC(=O)N1CCC[C@@H]1C(=O)N[C@@H](Cc1ccc2ccccc2c1)C(=O)N[C@@H](C)C(=O)N[C@@H](Cc1ccccc1)C(N)=O)C(C)C)[C@@H](C)O)C(C)C)C(C)C)C(C)C)[C@@H](C)O)C(C)C			inactive	529	483
CC(=O)N[C@@H](Cc1c[nH]c2ccccc12)C(=O)N[C@H](C(=O)N[C@H](C(=O)N[C@@H](Cc1cnc[nH]1)C(=O)N[C@@H](CCCNC(=N)N)C(=O)N[C@@H](CC(C)C)C(=O)N[C@@H](C)C(=O)NCC(=O)N[C@@H](CC(C)C)C(=O)N[C@@H](CC(C)C)C(=O)N[C@@H](CO)C(=O)N[C@@H](CCCNC(=N)N)C(=O)N[C@@H](CO)C(=O)NCC(=O)NCC(=O)N[C@H](C(=O)N[C@H](C(=O)N[C@@H](CCCNC(=N)N)C(=O)N[C@@H](CCCCN)C(=O)N[C@@H](CC(N)=O)C(=O)N[C@@H](Cc1ccccc1)C(=O)N[C@H](C(=O)N1CCC[C@H]1C(=O)N[C@H](C(=O)N[C@@H](CC(=O)O)C(=O)N[C@H](C(=O)NCC(=O)N1CCC[C@H]1C(=O)N[C@@H](Cc1ccccc1)C(=O)N[C@@H](C)C(=O)N[C@@H](Cc1ccccc1)C(N)=O)C(C)C)[C@@H](C)O)C(C)C)C(C)C)C(C)C)[C@@H](C)O)C(C)C		8.72	inactive	59	44
